The results in this text go back to PubChem BioAssay.

A word on the viability: it is a read-out of living cells in per cent, often relative to untreated cells. What is called inhibition is the drop in the measured response relative to a control, in per cent.

The nature of test [1]: Her2 expression decrease, cell viability multiplex – SKBR3 breast tumor cells, AlphaScreen, ATP viability, primary screen (AID 461;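 active means Her2 level under about 52% in both replicate screens, with viability over 70% of control, limit read from the data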;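 on Her2 level: lower value means less Her2 protein in the cells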;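 on viability: percent of carrier control wells set as 100% viability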). Particulars: SKBR3 Her2 protein level, 18-24 h, measured here: SKBR3 viability, ATP luminescence, at 10 µM.
Test [2] concerns the target Receptor tyrosine-protein kinase erbB-2 (Homo sapiens) (UniProt P04626). The description is as above. The conditions noted are these: 18-24 h, at 10 µM, stronger effect = lower value.
A short description of test [3]: reduced viability of SK-BR-3 breast cancer cells – cell-based, 24 h, human, pilot screen (AID 572;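 active means viability at or below 10% of carrier control in both of two separate runs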;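 further: compound exposure lasted between 18 and 24 h rather than exactly 24 h; 100% = carrier-treated control wells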). Particulars: SK-BR-3 viability, CellTiter-Glo luminescence, at 10 µM, stronger effect = lower value. Background: In ATP-based viability assays light output follows the ATP content of the culture.
A short description of test [4]: HUVEC growth inhibition – cell-based, human, primary screen (AID 575;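 active means viability at or below 30% in both replicate assays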;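 further: 100% = median of untreated cell wells with 0.1% DMSO on each plate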). The conditions noted are these: HUVEC proliferation, CellTiter-Glo luminescence, 72 h; at 10 µM; stronger effect = lower value. The procedure, abridged: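 Assay system: primary human umbilical vein endothelial cells / Buffer or medium: endothelial basal medium with 2% FBS plus growth supplements / Compound dosing: one dose, 10 µM final, 0.1% DMSO / Timing: 72 h treatment at 37 °C / Signal: CTG luminescence / Benchmarks: 32 DMSO-only cell-control wells (high), 32 MePR drug-control wells (low) per plate / Plate: collagen-coated 384-well format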

The nature of test [5]: H69AR cell proliferation blockers – human, duplicate replicates, primary screen (AID 580;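 active means viability at or under a set limit in both replicates, limit being median viability minus 3 SD, cut at about 48% in these data, passing the limit was not always enough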;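 further: 100% = mean luminescence of untreated wells and 0% = no signal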). The conditions noted are these: H69AR lung tumor cells viability, ATP luminescence, 72 h; at 10 µM; stronger effect = lower value.
A short description of test [6]: MRP1 drug-resistance reversers in H69AR cells – cell-based, doxorubicin co-treatment, pilot screen (AID 601). The conditions noted are these: CellTiter-Glo, 72 h, at 10 µM; for differential viability (reversal): stronger effect = higher value.
Test [7] can be described thus: yeast transport mutant growth inhibition pilot in 384-well plates, post-Golgi transport modulator project (AID 636; in the data active means inhibition above about 31%). Particulars: absorbance 615 nm, about 18 h, stronger effect = higher value.
Test [8] in a line: growth suppression of yeast trafficking mutant, preliminary HTS, modulators of trafficking downstream of Golgi apparatus project, 1536-format plate, OD 615 nm (AID 637; in the data active means inhibition above about 30%). The conditions noted are these: yeast transport mutant growth, absorbance 615 nm, 18 h; stronger effect = higher value.
Setting [9] is: H69AR cells + 2 uM doxorubicin, measured here: viability with 2 uM doxorubicin, stronger effect = lower value.
Where [10] appears, read: H69AR cells, compound alone cytotoxicity.

Calls of active or inactive are those of the source.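 How the source made its calls, unless noted: active means viability loss from added drug above about 55%, and viability with drug at most 40%, in both replicates (limit read from the data, passing the limit was not always enough); inconclusive means both conditions met in only one replicate; inactive means neither replicate meets both conditions.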

Receptor tyrosine-protein kinase erbB-2 (Homo sapiens), sequence (P04626 whole entry, looked up): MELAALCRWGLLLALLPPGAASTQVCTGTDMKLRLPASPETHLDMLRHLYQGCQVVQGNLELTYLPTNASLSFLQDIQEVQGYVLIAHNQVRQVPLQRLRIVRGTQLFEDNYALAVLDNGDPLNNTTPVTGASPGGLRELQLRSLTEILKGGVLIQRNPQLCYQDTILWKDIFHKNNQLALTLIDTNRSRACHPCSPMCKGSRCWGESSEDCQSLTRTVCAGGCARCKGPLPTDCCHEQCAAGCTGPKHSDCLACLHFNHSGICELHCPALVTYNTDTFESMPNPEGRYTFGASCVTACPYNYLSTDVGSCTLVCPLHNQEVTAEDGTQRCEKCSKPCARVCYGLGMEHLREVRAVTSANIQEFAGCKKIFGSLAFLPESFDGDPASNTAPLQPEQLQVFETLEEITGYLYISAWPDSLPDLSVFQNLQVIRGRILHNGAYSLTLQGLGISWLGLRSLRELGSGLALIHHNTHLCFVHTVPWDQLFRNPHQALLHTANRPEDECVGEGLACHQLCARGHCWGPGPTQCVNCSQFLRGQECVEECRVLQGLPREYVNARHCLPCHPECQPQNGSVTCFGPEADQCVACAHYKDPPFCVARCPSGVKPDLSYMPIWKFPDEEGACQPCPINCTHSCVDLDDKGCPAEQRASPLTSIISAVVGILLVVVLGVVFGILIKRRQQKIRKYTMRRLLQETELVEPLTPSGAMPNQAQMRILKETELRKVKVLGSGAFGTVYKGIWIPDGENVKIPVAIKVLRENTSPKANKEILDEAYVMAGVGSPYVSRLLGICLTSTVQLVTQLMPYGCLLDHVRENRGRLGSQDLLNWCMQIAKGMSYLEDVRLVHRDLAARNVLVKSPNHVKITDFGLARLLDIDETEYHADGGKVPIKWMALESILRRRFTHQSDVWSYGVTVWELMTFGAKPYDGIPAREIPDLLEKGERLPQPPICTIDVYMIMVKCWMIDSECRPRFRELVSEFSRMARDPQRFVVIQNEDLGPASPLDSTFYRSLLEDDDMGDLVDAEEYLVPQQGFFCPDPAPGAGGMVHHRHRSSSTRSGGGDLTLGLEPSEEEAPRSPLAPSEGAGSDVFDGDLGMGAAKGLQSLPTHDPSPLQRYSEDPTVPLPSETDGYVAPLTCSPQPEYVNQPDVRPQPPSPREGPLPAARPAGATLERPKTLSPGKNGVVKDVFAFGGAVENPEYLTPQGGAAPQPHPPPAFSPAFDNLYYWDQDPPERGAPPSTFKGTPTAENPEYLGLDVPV

Regarding `Cc1cc(=O)n2[nH]c(COc3ccccc3)nc2n1`, the viability in test [1] was 101%; in test [3], 101% (inactive); in test [4], 94.1% (inactive); in test [5], 108% (inactive); in test [6] (setting [9]), 94%; in test [6] (setting [10]), 108%. In test [2], the Her2 level is 105% (inactive). In addition, the differential viability (reversal) in test [6] (H69AR cells + 2 uM doxorubicin) is 14% (inactive). In addition, the values for the inhibition in test [7] and in test [8] were -5.33% (inactive) and -6.13% (inactive), respectively.
For the molecule `N#Cc1nc(-c2ccco2)oc1NCc1ccco1`, the viability is 94% in test [1]; 94% (inactive) in test [3]; 89.3% (inactive) in test [4]; 100% (inactive) in test [5]; 92% in test [6] (setting [9]); 100% in test [6] (setting [10]). The Her2 level in test [2] was 89% (inactive). Moreover, the differential viability (reversal) in test [6] (H69AR cells + 2 uM doxorubicin) is 8.27% (inactive). Moreover, the values for the inhibition in test [7] and in test [8] were -4.13% (inactive) and -8.25% (inactive), respectively.
`Cc1cccc(N2C(=O)CC(N3CCN(Cc4ccc(Cl)cc4)CC3)C2=O)c1` (stereo not given): the viability is 104% in test [1]; 104% (inactive) in test [3]; 94.7% (inactive) in test [4]; 99.2% (inactive) in test [5]; 86.9% in test [6] (setting [9]); 99.2% in test [6] (setting [10]). Moreover, the Her2 level in test [2] was 100% (inactive). In addition, the differential viability (reversal) in test [6] (H69AR cells + 2 uM doxorubicin) was 12.2% (inactive). For the same molecule, the inhibition in test [7] was -3.87% (inactive); in test [8], 0.82% (inactive).
In the case of `Cc1ccnc(NC(=O)CCC(=O)N(CC(=O)NC(C)(C)C)C2CCCC2)c1`, the viability was 108% in test [1]; 108% (inactive) in test [3]; 92.7% (inactive) in test [4]; 93.2% (inactive) in test [5]; 92.6% in test [6] (setting [9]); 93.2% in test [6] (setting [10]). In addition, the Her2 level in test [2] was 99.5% (inactive). Besides, the differential viability (reversal) in test [6] (H69AR cells + 2 uM doxorubicin) was 0.62% (inactive). Further, the inhibition in test [7] was -4.94% (inactive); in test [8], 5.56% (inactive).
Take `O=C(OCC#CCSc1nc2ccccc2s1)c1ccco1`: the viability in test [1] was 88%; in test [3] it was 88% (inactive); in test [4], 74.7% (inactive); in test [5], 81.8% (inactive); in test [6] (setting [9]), 80%; in test [6] (setting [10]), 81.8%. Also, the Her2 level in test [2] was 90.5% (inactive). Moreover, the differential viability (reversal) in test [6] (H69AR cells + 2 uM doxorubicin) was 1.8% (inactive). Further, the figures for the inhibition in test [7] and in test [8] were -2.34% (inactive) and -10.8% (inactive), respectively.
For the molecule `O=S(=O)(c1ccc(Br)s1)N1CCCCC1`, the viability in test [1] is 96.5%; in test [3], 96.5% (inactive); in test [4], 89.5% (inactive); in test [5], 94% (inactive); in test [6] (setting [9]) it was 91.1%; in test [6] (setting [10]) it was 94%. Moreover, in test [2], the Her2 level was 97.5% (inactive). Moreover, the differential viability (reversal) in test [6] (H69AR cells + 2 uM doxorubicin) was 2.88% (inactive). Moreover, the inhibition in test [7] is -1.32% (inactive); in test [8], -2.13% (inactive).
Take `CCOc1cc(S(=O)(=O)N2CCC(Cc3ccccc3)CC2)c(OCC)cc1-n1cnnn1`: the viability in test [1] is 77.5%; in test [3] it was 77.5% (inactive); in test [4] it was 90.7% (inactive); in test [5], 99.7% (inactive); in test [6] (setting [9]) it was 67.2%; in test [6] (setting [10]), 99.7%. In addition, the Her2 level in test [2] was 102% (inactive). Further, in test [6] (H69AR cells + 2 uM doxorubicin), the differential viability (reversal) is 32.5% (inactive). For the same molecule, the inhibition in test [7] is 5.95% (inactive); in test [8] it was -1.59% (inactive).
In the case of `O=C(CSc1ncnc2c1oc1ccccc12)NCc1ccco1`, the viability in test [1] is 140%; in test [3] it was 140% (inactive); in test [4], 83.7% (inactive); in test [5], 76.4% (inactive); in test [6] (setting [9]), 82.1%; in test [6] (setting [10]), 76.4%. For the same molecule, the Her2 level in test [2] was 60% (inactive). For the same molecule, the differential viability (reversal) in test [6] (H69AR cells + 2 uM doxorubicin) was -5.7% (inactive). In addition, the inhibition in test [7] was -6.27% (inactive); in test [8], 2.62% (inactive).
For the molecule `Cc1c(Br)c(C(F)(F)F)nn1CC(=O)NCCN1CCOCC1`, the viability in test [1] was 122%; in test [3], 122% (inactive); in test [4], 108% (inactive); in test [5], 96.6% (inactive); in test [6] (setting [9]), 86.3%; in test [6] (setting [10]), 96.6%. Besides, the Her2 level in test [2] is 100% (inactive). In addition, the differential viability (reversal) in test [6] (H69AR cells + 2 uM doxorubicin) is 10.3% (inactive). For the same molecule, the inhibition was -6.27% (inactive) in test [7] and 2.1% (inactive) in test [8].
Consider `CC1=C(C(=O)NC2CCCC(C)C2C)C2(CCCCC2)OC1=O` (stereo not given), for which the viability was 118% in test [1]; 118% (inactive) in test [3]; 97.6% (inactive) in test [4]; 95.8% (inactive) in test [5]; 87.7% in test [6] (setting [9]); 95.8% in test [6] (setting [10]). Also, in test [2], the Her2 level is 100% (inactive). Also, the differential viability (reversal) in test [6] (H69AR cells + 2 uM doxorubicin) is 8.08% (inactive). For the same molecule, the inhibition in test [7] is -0.27% (inactive); in test [8], 3.67% (inactive).
In the case of `Cc1c(C2Nc3ccccc3NC3=C2C(=O)CC(C)(C)C3)cnn1C` (stereo not given), the viability in test [1] is 112%; in test [3], 112% (inactive); in test [4], 93% (inactive); in test [5], 89.2% (inactive); in test [6] (setting [9]), 88.4%; in test [6] (setting [10]), 89.2%. Also, the Her2 level in test [2] was 107% (inactive). Also, the differential viability (reversal) in test [6] (H69AR cells + 2 uM doxorubicin) is 0.765% (inactive). The inhibition in test [7] was -4.38% (inactive); in test [8], -5.87% (inactive).
With `COC(=O)C1=C(C)NC(C)=C(C(=O)OC)C1c1cc2cc(C)ccc2[nH]c1=O`, the viability in test [1] is 103%; in test [3], 103% (inactive); in test [4], 84.6% (inactive); in test [5], 79.4% (inactive); in test [6] (setting [9]), 72.6%; in test [6] (setting [10]), 79.4%. Also, the Her2 level in test [2] was 66% (inactive). Besides, in test [6] (H69AR cells + 2 uM doxorubicin), the differential viability (reversal) is 6.74% (inactive). The results for the inhibition in test [7] and in test [8] were -3.29% (inactive) and 3.45% (inactive), respectively.
Take `Cc1nc2ccccc2n1CCC(=O)Nc1cccc(F)c1`: the viability in test [1] was 88%; in test [3], 88% (inactive); in test [4] it was 93.6% (inactive); in test [5] it was 79.9% (inactive); in test [6] (setting [9]) it was 90%; in test [6] (setting [10]), 79.9%. In test [2], the Her2 level is 90% (inactive). In addition, the differential viability (reversal) in test [6] (H69AR cells + 2 uM doxorubicin) was -10.1% (inactive). Also, the inhibition is 0.38% (inactive) in test [7] and -5.33% (inactive) in test [8].
Consider `CN(C(=O)COC(=O)C1CCN(S(=O)(=O)c2cccs2)CC1)C1CCS(=O)(=O)C1` (stereo not given), for which the viability in test [1] was 118%; in test [3] it was 118% (inactive); in test [4], 94.9% (inactive); in test [5], 99.8% (inactive); in test [6] (setting [9]) it was 87.2%; in test [6] (setting [10]), 99.8%. The Her2 level in test [2] is 127% (inactive). The differential viability (reversal) in test [6] (H69AR cells + 2 uM doxorubicin) was 12.6% (inactive). Also, the inhibition in test [7] is -4.4% (inactive); in test [8], -7.74% (inactive).
Consider `COc1ccc(C2/C(=C(/O)c3ccccc3)C(=O)C(=O)N2C)cc1` (stereo not given), for which the viability was 102% in test [1]; 102% (inactive) in test [3]; 107% (inactive) in test [4]; 101% (inactive) in test [5]; 98.1% in test [6] (setting [9]); 101% in test [6] (setting [10]). For the same molecule, the Her2 level in test [2] is 83.5% (inactive). Besides, the differential viability (reversal) in test [6] (H69AR cells + 2 uM doxorubicin) is 3% (inactive). For the same molecule, the inhibition in test [7] was -7.84% (inactive); in test [8], 1.97% (inactive).
For `COc1ccc(S(=O)(=O)N2CCN(C3CCCCCCC3)CC2)cc1`, the viability in test [1] was 87.5%; in test [3], 87.5% (inactive); in test [4] it was 106% (inactive); in test [5], 93.9% (inactive); in test [6] (setting [9]) it was 100%; in test [6] (setting [10]), 93.9%. Besides, the Her2 level in test [2] is 89.5% (inactive). The differential viability (reversal) in test [6] (H69AR cells + 2 uM doxorubicin) is -6.63% (inactive). Also, the values for the inhibition in test [7] and in test [8] were -2.11% (inactive) and -0.98% (inactive), respectively.
